According to paper PMC3501270 (Bioorganic & medicinal chemistry, 2012):

Key:
[1] = target: Smo-D473H mutant receptor (Homo sapiens, UniProt Q99835, D473H); assay type: binding; details: for displacement of [3H]-cyclopamine from Smo-D473H: U2OS cells overexpressing Smo-D473H, competitor up to 10 µM
wild-type Smo = wild-type Smo (Homo sapiens, UniProt Q99835); assay type: binding; details: 25 nM [3H]-cyclopamine; competitor 0 – 10 µM
[2] = tested on: Smo-633 receptor and βarr2-GFP; assay: Smo/βarr2-GFP translocation primary high-throughput confocal imaging assay; assay type: cell-based; details: U2OS cells stably expressing Smo-633 and βarr2-GFP; 5 µM, 6 hours
Hh-dependent hair growth = assay: Hh-dependent hair regrowth after depilation; assay type: in vivo, mouse; details: C57BL female mice, topical 30 µl of 0.5 mM daily for 2 weeks
How it was run: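 Eight-week-old female C57BL/6 mice in telogen phase had the dorsum shaved. The lower half of the shaved area was depilated with Nair for 2 min and rinsed with water. Test compound in 95% acetone/5% DMSO, or vehicle alone, was applied topically to the depilated skin. Brief 3% isoflurane anaesthesia was used for all procedures. Five mice per group; hair regrowth assessed at 2 weeks.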

[3] = Storage stability in solution; assay type: physicochemical; details: room temperature, DMSO or methanolic solution, 1 week
[4] = target: vasopressin2 receptor (V2R) (Homo sapiens, UniProt P30518); assay: V2R/βarr2-GFP aggregation control assay; assay type: cell-based; details: arginine vasopressin stimulated cells; Supplementary Figure 3
Chain of vasopressin2 receptor (V2R) (P30518 whole entry, species assumed): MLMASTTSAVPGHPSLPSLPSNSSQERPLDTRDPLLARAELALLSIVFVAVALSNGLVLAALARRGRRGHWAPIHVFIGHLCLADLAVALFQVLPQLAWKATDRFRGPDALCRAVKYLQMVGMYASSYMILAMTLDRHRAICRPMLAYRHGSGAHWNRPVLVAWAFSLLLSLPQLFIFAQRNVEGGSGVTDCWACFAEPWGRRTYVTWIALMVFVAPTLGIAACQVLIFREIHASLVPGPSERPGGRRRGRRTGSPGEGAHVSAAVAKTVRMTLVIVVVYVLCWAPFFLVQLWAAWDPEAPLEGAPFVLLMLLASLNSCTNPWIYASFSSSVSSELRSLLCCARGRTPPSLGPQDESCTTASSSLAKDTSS

[5] = tested on: Shh-induced Gli reporter activity; details: 1 µM concentration; cited from earlier work

Chain of wild-type Smo (Q99835 28-787): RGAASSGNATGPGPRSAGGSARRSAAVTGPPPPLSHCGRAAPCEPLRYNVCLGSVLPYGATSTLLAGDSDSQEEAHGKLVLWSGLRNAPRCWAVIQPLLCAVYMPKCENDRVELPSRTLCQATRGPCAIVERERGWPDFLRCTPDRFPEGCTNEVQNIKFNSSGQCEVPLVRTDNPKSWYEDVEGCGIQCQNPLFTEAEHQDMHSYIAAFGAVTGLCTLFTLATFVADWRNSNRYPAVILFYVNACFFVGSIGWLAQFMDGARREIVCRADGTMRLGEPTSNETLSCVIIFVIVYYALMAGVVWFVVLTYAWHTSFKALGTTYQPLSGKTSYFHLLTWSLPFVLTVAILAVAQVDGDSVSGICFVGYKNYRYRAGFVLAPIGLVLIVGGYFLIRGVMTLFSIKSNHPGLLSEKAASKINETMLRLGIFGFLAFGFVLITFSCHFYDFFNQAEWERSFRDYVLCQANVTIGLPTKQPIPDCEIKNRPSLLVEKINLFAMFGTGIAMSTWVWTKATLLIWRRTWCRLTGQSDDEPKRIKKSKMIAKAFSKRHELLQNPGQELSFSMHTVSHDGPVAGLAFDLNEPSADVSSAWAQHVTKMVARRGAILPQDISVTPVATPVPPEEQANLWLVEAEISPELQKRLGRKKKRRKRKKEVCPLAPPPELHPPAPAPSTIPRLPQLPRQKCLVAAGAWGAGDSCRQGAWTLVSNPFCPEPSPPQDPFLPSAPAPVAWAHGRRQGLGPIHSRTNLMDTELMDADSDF
Chain of Smo-D473H mutant receptor (Q99835 28-787 D473H): as the sequence (Q99835 28-787) above, with D446H counted along it

Row | Structure (SMILES) | displacement of [3H]-cyclopamine from Smo-D473H [1] | displacement of [3H]-cyclopamine from wild-type Smo (wild-type Smo) | inhibition of intracellular βarr2-GFP aggregation [2] | right shift in affinity, SmoD473H versus wild-type Smo ([1]; ratio of Ki mutant / wild-type) | Hh-induced hair growth (Hh-dependent hair growth) | activity after storage in solution [3] | aggregation of V2R and βarr2-GFP [4] | inhibition of Gli-reporter activity at 1 µM [5] | binding affinity to the mutant receptor (Ki not determinable) ([1]; Smo-D473H, up to 10 uM)
1 | CS(=O)(=O)c1ccc(C(=O)Nc2ccc(Cl)c(-c3ccccn3)c2)c(Cl)c1 [GDC-0449, Vismodegib] | only partially displaced | completely displaced |  |  |  |  |  |  | 
2 | O=C(NC1CCN(Cc2ccc(N3CCC(NC(=O)c4cccc(-c5cccnc5)c4)CC3)nc2)CC1)c1cccc(-c2cccnc2)c1 [Compound A8] | completely displace | completely displaced | confirmed | approximately 13 fold | largely inhibited | retained activity | not inhibited |  | 
3 | CC1=C2C[C@H]3[C@@H](CC=C4C[C@@H](O)CC[C@@]43C)[C@@H]2CC[C@]12O[C@@H]1C[C@H](C)CN[C@H]1[C@H]2C [cyclopamine] | completely displace | completely displaced | inhibits the aggregation of βarr2-GFP |  |  |  |  | strong inhibition | 
4 | Cc1c(C(=O)Nc2ccc(N3C[C@@H](C)O[C@@H](C)C3)nc2)cccc1-c1ccc(OC(F)(F)F)cc1 [LDE-225, Erismodegib] | largely ineffective | completely displaced |  |  |  |  |  |  | too weak
